# Laboratory results reported in ChEMBL document CHEMBL4257575, “Discovery of Novel Flavonoid Dimers To Reverse Multidrug Resistance Protein 1 (MRP1, ABCC1) Mediated Drug Resistance in Cancers Using a High Throughput Platform with "Click Chemistry"” (J Med Chem, 2018).
# Target: Multidrug resistance-associated protein 1 (Homo sapiens, UniProt P33527)
# Assay: Inhibition of MRP1 in human 2008/MRP1 cells assessed as potentiation of doxorubicin-induced cytotoxicity by measuring cell survival at 2 uM after 5 days by MTS assay relative to control
# Assay type: cell-based
# Conditions: 120 h
# Method in brief: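 2008/MRP1 cells (retroviral human MRP1 transfectant; RPMI 1640, 10% FBS) at 4,000 per well, with 100 nM doxorubicin plus crude, unpurified click products in DMSO: 2 µM in the primary screen, 1 µM in the secondary. Incubated 5 days at 37 °C. MTS/PMS added for 2 h at 37 °C, absorbance read at 490 nm. % survival is relative to wells without DOX or product. Run in triplicate, at least three experiments.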
# Multidrug resistance-associated protein 1, sequence (P33527 whole entry): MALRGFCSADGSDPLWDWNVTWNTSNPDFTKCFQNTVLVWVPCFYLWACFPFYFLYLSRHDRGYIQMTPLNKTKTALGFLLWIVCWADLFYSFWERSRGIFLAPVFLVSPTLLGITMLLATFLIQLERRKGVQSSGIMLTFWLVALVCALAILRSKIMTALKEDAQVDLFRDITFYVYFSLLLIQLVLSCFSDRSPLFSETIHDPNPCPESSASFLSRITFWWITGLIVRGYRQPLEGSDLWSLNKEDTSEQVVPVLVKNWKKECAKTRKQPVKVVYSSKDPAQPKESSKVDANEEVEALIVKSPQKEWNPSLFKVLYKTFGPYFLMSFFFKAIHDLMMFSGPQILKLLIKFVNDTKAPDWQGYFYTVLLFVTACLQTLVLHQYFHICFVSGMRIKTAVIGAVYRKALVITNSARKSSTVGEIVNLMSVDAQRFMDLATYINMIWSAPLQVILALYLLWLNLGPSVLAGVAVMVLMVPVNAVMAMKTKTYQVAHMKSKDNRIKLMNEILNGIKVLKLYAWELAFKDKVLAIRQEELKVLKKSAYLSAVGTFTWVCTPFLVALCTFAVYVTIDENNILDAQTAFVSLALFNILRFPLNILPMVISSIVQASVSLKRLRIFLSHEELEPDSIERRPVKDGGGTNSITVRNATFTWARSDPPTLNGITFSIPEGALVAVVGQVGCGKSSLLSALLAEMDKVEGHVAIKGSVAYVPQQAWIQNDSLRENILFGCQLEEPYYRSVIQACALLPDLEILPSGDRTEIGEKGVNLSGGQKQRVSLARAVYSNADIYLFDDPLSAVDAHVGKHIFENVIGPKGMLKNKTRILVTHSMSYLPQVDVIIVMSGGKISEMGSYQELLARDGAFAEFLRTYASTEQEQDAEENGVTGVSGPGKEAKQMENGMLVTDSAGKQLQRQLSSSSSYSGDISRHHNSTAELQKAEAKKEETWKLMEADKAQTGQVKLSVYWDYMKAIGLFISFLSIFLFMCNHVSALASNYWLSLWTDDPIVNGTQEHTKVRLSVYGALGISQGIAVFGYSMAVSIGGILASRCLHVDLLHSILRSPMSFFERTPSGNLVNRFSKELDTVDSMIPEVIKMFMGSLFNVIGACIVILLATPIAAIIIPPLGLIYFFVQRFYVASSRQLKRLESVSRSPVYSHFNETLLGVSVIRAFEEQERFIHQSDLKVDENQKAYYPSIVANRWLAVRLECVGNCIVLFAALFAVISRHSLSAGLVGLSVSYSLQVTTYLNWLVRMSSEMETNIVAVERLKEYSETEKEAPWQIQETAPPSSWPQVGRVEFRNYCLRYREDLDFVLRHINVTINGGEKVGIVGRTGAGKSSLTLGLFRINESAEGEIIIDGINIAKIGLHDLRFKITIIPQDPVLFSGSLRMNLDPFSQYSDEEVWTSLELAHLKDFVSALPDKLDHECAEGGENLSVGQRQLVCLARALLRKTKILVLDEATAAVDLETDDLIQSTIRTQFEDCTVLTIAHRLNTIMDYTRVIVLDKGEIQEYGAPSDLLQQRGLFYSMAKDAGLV
row,SMILES,Survival [%]
1,O=c1cc(-c2ccccc2)oc2cc(OCCCc3cn(CCOCCOc4ccc(-c5cc(=O)c6cc(F)ccc6o5)cc4)nn3)ccc12,55
2,[N-]=[N+]=NCCOCCOc1ccc2c(=O)cc(-c3ccccc3)oc2c1,91
3,O=c1cc(-c2ccccc2)oc2cc(OCCCc3cn(CCOc4cccc5c(=O)cc(-c6ccccc6)oc45)nn3)ccc12,56
4,Cc1ccc(O)c(C(=O)/C=C/c2ccc(OCCCCc3cn(CCOCCOCCOc4ccc5c(=O)cc(-c6ccccc6)oc5c4)nn3)cc2)c1,84
5,O=c1cc(-c2ccccc2)oc2cc(OCCn3cc(CN(Cc4cn(CCOc5ccc6occ(-c7ccccc7)c(=O)c6c5)nn4)Cc4cn(CCOc5ccc6occ(-c7ccccc7)c(=O)c6c5)nn4)nn3)ccc12,87
6,O=C1c2ccccc2C(=O)N1CCc1cn(CCOCCOc2cccc(-c3oc4ccccc4c(=O)c3OCc3ccccc3)c2)nn1,62
7,O=c1cc(-c2ccc(OCCOCCn3cc(-c4ccc(-c5cn(CCOCCOc6ccc(-c7cc(=O)c8cc(F)ccc8o7)cc6)nn5)cc4)nn3)cc2)oc2ccc(F)cc12,77
8,O=c1cc(-c2ccc(OCCCc3cn(CCOCCOc4cccc(-c5oc6ccccc6c(=O)c5OCc5ccccc5)c4)nn3)cc2)oc2ccc(F)cc12,79
9,O=Cc1ccc(OCCCCc2cn(CCOCCOc3ccc4c(=O)cc(-c5ccccc5)oc4c3)nn2)cc1,82
10,O=c1c(OCc2ccccc2)c(-c2ccc(OCCOCCOCCn3cc(CN(Cc4ccccc4)Cc4cn(CCOCCOCCOc5ccc(-c6oc7ccccc7c(=O)c6OCc6ccccc6)cc5)nn4)nn3)cc2)oc2ccccc12,87
11,O=c1c(OCc2ccccc2)c(-c2ccc(OCCOCCn3cc(CN(Cc4ccccc4)Cc4cn(CCOCCOc5ccc(-c6oc7ccccc7c(=O)c6OCc6ccccc6)cc5)nn4)nn3)cc2)oc2ccccc12,62
12,O=Cc1ccc(OCCCCc2cn(CCOCCOCCOc3ccc(-c4cc(=O)c5cc(F)ccc5o4)cc3)nn2)cc1,74
13,Cc1ccc(C(=O)/C=C/c2ccc(OCCCCc3cn(CCOCCOCCOc4ccc5c(=O)cc(-c6ccccc6)oc5c4)nn3)cc2)c(O)c1,72
14,O=C(/C=C/c1ccc(OCCCCc2cn(CCOCCOCCOc3ccc(-c4oc5ccccc5c(=O)c4OCc4ccccc4)cc3)nn2)cc1)c1ccccc1O,61
15,O=c1c(OCc2ccccc2)c(-c2ccc(OCCOCCOCCn3cc(CNc4ccccc4)nn3)cc2)oc2ccccc12,87
16,O=c1cc(-c2ccccc2)oc2cc(OCCOCCOCCn3cc(-c4ccc(-c5cn(CCOCCOCCOc6ccc7c(=O)cc(-c8ccccc8)oc7c6)nn5)cc4)nn3)ccc12,88
17,Cc1ccc(O)c(C(=O)/C=C/c2ccc(OCCCCc3cn(CCOCCOc4ccc(-c5oc6ccccc6c(=O)c5OCc5ccccc5)cc4)nn3)cc2)c1,68
18,COc1cccc(COc2c(-c3ccc(OCCOCCn4cc(CCCOc5ccc(-c6cc(=O)c7cc(F)ccc7o6)cc5)nn4)cc3)oc3ccccc3c2=O)c1,86
19,O=c1cc(-c2ccccc2)oc2cc(OCCCCc3cn(CCOCCOCCOc4ccc(-c5oc6ccccc6c(=O)c5OCc5ccccc5)cc4)nn3)ccc12,63
20,O=c1cc(-c2ccc(OCCCc3cn(CCOc4cccc5c(=O)cc(-c6ccccc6)oc45)nn3)cc2)oc2ccccc12,69

row,SMILES,Survival [%]
1,Cc1ccc2oc(-c3ccc(OCCOCCOCCn4cc(CCCOc5ccc(-c6cc(=O)c7ccccc7o6)cc5)nn4)cc3)cc(=O)c2c1,51
2,O=c1cc(-c2ccccc2)oc2cc(OCCN(Cc3ccccc3)Cc3cn(CCOCCOCCOc4ccc(-c5oc6ccccc6c(=O)c5OCc5ccccc5)cc4)nn3)ccc12,65
3,CN(CCN(C)Cc1cn(CCOCCOc2ccc(-c3cc(=O)c4cc(F)ccc4o3)cc2)nn1)Cc1cn(CCOCCOc2ccc(-c3cc(=O)c4cc(F)ccc4o3)cc2)nn1,73
4,COCOc1cc(OCc2ccccc2)c2c(=O)cc(-c3ccc(OCCCc4cn(CCOc5cccc6c(=O)cc(-c7ccccc7)oc56)nn4)cc3)oc2c1,81
5,O=c1cc(-c2ccc(OCCOCCOCCn3cc(CN4CCN(Cc5cn(CCOCCOCCOc6ccc(-c7cc(=O)c8cc(F)ccc8o7)cc6)nn5)CC4)nn3)cc2)oc2ccc(F)cc12,85
6,O=c1cc(-c2ccc(OCCCc3cn(CCOCCOc4ccc(-c5oc6ccccc6c(=O)c5OCc5ccccc5)cc4)nn3)cc2)oc2ccccc12,50
7,O=Cc1ccc(OCCCCc2cn(CCOCCOc3ccc(-c4cc(=O)c5cc(F)ccc5o4)cc3)nn2)cc1,78
8,O=C(/C=C/c1ccc(OCCCCc2cn(CCOCCOc3ccc(-c4oc5ccccc5c(=O)c4OCc4ccccc4)cc3)nn2)cc1)c1ccccc1O,72
9,COCOc1cc(OCc2ccccc2)c2c(=O)cc(-c3ccc(OCCCc4cn(CCOCCOc5ccc(-c6oc7ccccc7c(=O)c6OCc6ccccc6)cc5)nn4)cc3)oc2c1,88
10,COc1cccc(COc2c(-c3ccc(OCCOCCn4cc(CCCCOc5ccc(/C=C/C(=O)c6ccccc6O)cc5)nn4)cc3)oc3ccccc3c2=O)c1,74
11,O=c1cc(-c2ccccc2)oc2cc(OCCn3cc(-c4cccc(-c5cn(CCOc6ccc7occ(-c8ccccc8)c(=O)c7c6)nn5)c4)nn3)ccc12,90
12,CCc1ccc(O)c(C(=O)/C=C/c2ccc(OCCCCc3cn(CCOCCOc4ccc(-c5cc(=O)c6cc(F)ccc6o5)cc4)nn3)cc2)c1,80
13,O=c1cc(-c2ccc(OCCCc3cn(CCOCCOc4ccc(-c5oc6ccccc6c(=O)c5OCc5ccccc5)cc4)nn3)cc2)oc2ccc(F)cc12,97
14,Cc1ccc(C(=O)/C=C/c2ccc(OCCCCc3cn(CCOCCOc4ccc(-c5oc6ccccc6c(=O)c5OCc5ccccc5)cc4)nn3)cc2)c(O)c1,66
15,O=c1c(OCc2ccccc2)c(-c2ccc(OCCOCCOCCn3cc(CN4CCN(Cc5cn(CCOCCOCCOc6ccc(-c7oc8ccccc8c(=O)c7OCc7ccccc7)cc6)nn5)CC4)nn3)cc2)oc2ccccc12,96
16,COc1cccc(COc2c(-c3ccc(OCCOCCn4cc(CCCOc5ccc(-c6nc7ccccc7c(=O)[nH]6)cc5)nn4)cc3)oc3ccccc3c2=O)c1,67
17,CCc1ccc(O)c(C(=O)/C=C/c2ccc(OCCCCc3cn(CCOCCOCCOc4ccc(-c5cc(=O)c6cc(C)ccc6o5)cc4)nn3)cc2)c1,63
18,O=c1cc(-c2ccccc2)oc2cc(OCCCc3cn(CCOCCOCCOc4ccc5c(=O)cc(-c6ccccc6)oc5c4)nn3)ccc12,57
19,CCc1ccc(O)c(C(=O)/C=C/c2ccc(OCCCCc3cn(CCOCCOCCOc4ccc(-c5oc6ccccc6c(=O)c5OCc5ccccc5)cc4)nn3)cc2)c1,77
20,Cc1ccc2oc(-c3ccc(OCCCCc4cn(CCOCCOCCOc5ccc(-c6oc7ccccc7c(=O)c6OCc6ccccc6)cc5)nn4)cc3)cc(=O)c2c1,59

row,SMILES,Survival [%]
1,COc1cccc(COc2c(-c3ccc(OCCOCCn4cc(CNc5ccccc5)nn4)cc3)oc3ccccc3c2=O)c1,89
2,O=C(/C=C/c1ccc(OCCCCc2cn(CCOc3cccc4c(=O)cc(-c5ccccc5)oc34)nn2)cc1)c1ccc(F)cc1O,73
3,O=C(/C=C/c1ccc(OCCCCc2cn(CCOCCOc3ccc4c(=O)cc(-c5ccccc5)oc4c3)nn2)cc1)c1ccccc1O,58
4,O=c1cc(-c2ccccc2)oc2cc(OCCCCc3cn(CCOc4cccc5c(=O)cc(-c6ccccc6)oc45)nn3)ccc12,60
5,O=c1cc(-c2ccccc2)oc2cc(OCCCCc3cn(CCOCCOc4cccc(-c5oc6ccccc6c(=O)c5OCc5ccccc5)c4)nn3)ccc12,62
6,C#Cc1cccc(C#C)c1,84
7,O=c1cc(-c2ccccc2)oc2cc(OCCOCc3cn(CCOCCOc4ccc(-c5cc(=O)c6cc(F)ccc6o5)cc4)nn3)ccc12,54
8,O=c1cc(-c2ccccc2)oc2cc(OCCOCCn3cc(-c4cccc(-c5cn(CCOCCOc6ccc7oc(-c8ccccc8)cc(=O)c7c6)nn5)c4)nn3)ccc12,76
9,Cc1ccc(C(=O)/C=C/c2ccc(OCCCCc3cn(CCOCCOc4cccc(-c5oc6ccccc6c(=O)c5OCc5ccccc5)c4)nn3)cc2)c(O)c1,79
10,COCOc1cc(OCc2ccccc2)c2c(=O)cc(-c3ccc(OCCCc4cn(CCOCCOc5cccc(-c6oc7ccccc7c(=O)c6OCc6ccccc6)c5)nn4)cc3)oc2c1,74
11,O=c1cc(-c2ccccc2)oc2cc(OCCOCCn3cc(CN(Cc4cn(CCOCCOc5ccc6oc(-c7ccccc7)cc(=O)c6c5)nn4)Cc4cn(CCOCCOc5ccc6oc(-c7ccccc7)cc(=O)c6c5)nn4)nn3)ccc12,83
12,COc1cccc(COc2c(-c3ccc(OCCOCCn4cc(CCCCOc5ccc(/C=C/C(=O)c6ccc(F)cc6O)cc5)nn4)cc3)oc3ccccc3c2=O)c1,75
13,O=c1c(OCc2ccccc2)c(-c2ccc(OCCOCCOCCn3cc(-c4ccc(-c5cn(CCOCCOCCOc6ccc(-c7oc8ccccc8c(=O)c7OCc7ccccc7)cc6)nn5)cc4)nn3)cc2)oc2ccccc12,86
14,COc1cccc(COc2c(-c3ccc(OCCOCCn4cc(CCCCOc5ccc(-c6cc(=O)c7cc(C)ccc7o6)cc5)nn4)cc3)oc3ccccc3c2=O)c1,78
15,O=c1cc(-c2ccccc2)oc2cc(OCCCCc3cn(CCOCCOc4ccc5c(=O)cc(-c6ccccc6)oc5c4)nn3)ccc12,53
16,O=C(/C=C/c1ccc(OCCCCc2cn(CCOCCOc3cccc(-c4oc5ccccc5c(=O)c4OCc4ccccc4)c3)nn2)cc1)c1ccccc1O,83
17,O=C(/C=C/c1ccc(OCCCCc2cn(CCOCCOc3cccc(-c4oc5ccccc5c(=O)c4OCc4ccccc4)c3)nn2)cc1)c1ccc(F)cc1O,68
18,C#CCCCOc1ccc(-c2cc(=O)c3ccc(F)cc3o2)cc1,79
19,O=c1cc(-c2ccc(OCCOCCn3cc(-c4cccc(-c5cn(CCOCCOc6ccc(-c7cc(=O)c8ccccc8o7)cc6)nn5)c4)nn3)cc2)oc2ccccc12,79
